The chains are these.
B1: tRNA (parent)
chain: GUUCCGUUGGCGUAAUGGUAACGCGUCUCCCUCCUAAGGAGAAGACUGCGGGUUCGAGUCCCGUACGGAACG

The variants in this data set derive from B1. The data set is described as follows: yeast fitness, log relative to wild type (ln ratio); higher = fitter; tRNA-Arg(CCU), competitive growth, 37 C, 1 M NaCl. In short, it runs like this:
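Fitness is the natural log of a genotype's generation count divided by that of the wild type. A combinatorial library of tRNA-Arg(CCU) variants sat on a HIS3 centromeric plasmid in BY4742 lacking the chromosomal gene, from two independent transformations. Pools grew 4 generations in SC-HIS at 30 °C, then ~6.5 generations (~26.5 h) in SC-HIS 1M NaCl at 37 °C, with three outputs per input. Generations came from OD-scaled log2 output/input frequency, inverse-variance weighted across replicates, with variants counted by 125 bp paired-end Illumina sequencing.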
Take ACUCCGUUGGCGUAAUGGUAACGCGUCUCCCUCCUAAGGAGACGACUGCGGGUUCGAGUCCCGUAAGGAUUG [G1A U2C A43C C66A A70U C71U]: the “yeast fitness (ln)” value is -0.285.
To GGUCCUUUGGCGUAAUGGUAACGCGUCUCCCUCCUAAGGAGAAGACUGCGGGUUCGAGUCCCGUACGGAUUG [U2G G6U A70U C71U] belongs -0.109; to AUUCCAUUGGCGUAAUGGUAACGCGUUUCCCUCCUAAGGAGACGACUGCGGGUUCGAGUCCCGUACGGGGUG [G1A G6A C27U A43C A69G A70G C71U], -0.33.
For the variant GCUCCAUUGGCGUAAUGGUAACGCGUUUCCCUCCUAAGGAGACGACUGCGGGUUCGAGUCCCGUAUGGGUCG [U2C G6A C27U A43C C66U A69G A70U], the “yeast fitness (ln)” value is -0.33.
With ACUCCGUUGGCGUAAUGGUAACGCGUCUCCCUCCUAAGGAGACGAUUGCGGGUUCGAGUCCCGUAUGGAGUG [G1A U2C A43C C46U C66U A70G C71U], the “yeast fitness (ln)” value is -0.0729.
Next, ACUCCGUUGGCGUAAUGGUAACGCGUUUCCCUCCUAAGGAGAAGAUUGCGGGUUCGAGUCCCGUACGGGGUG [G1A U2C C27U C46U A69G A70G C71U]: -0.0376; GUUCCUUUGGCGUAAUGGUAACGCGUCUCCCUCCUAAGGAGACGAUUGCGGGUUCGAGUCCCGUAUGGAGUG [G6U A43C C46U C66U A70G C71U]: -0.295.
To ACUCCUUUGGCGUAAUGGUAACGCGUCUCCCUCCUAAGGAGACGACUGCGGGUUCGAGUCCCGUAUGGAUCG [G1A U2C G6U A43C C66U A70U] belongs -0.295; to AUUCCGUUGGCGUAAUGGUAACGCGUCUCCCUCCUAAGGAGACGACUGCGGGUUCGAGUCCCGUAAGGGUUG [G1A A43C C66A A69G A70U C71U], -0.257; to AUUCCGUUGGCGUAAUGGUAACGCGUUUCCCUCCUAAGGAGAAGACUGCGGGUUCGAGUCCCGUACGGAGUG [G1A C27U A70G C71U], -0.11.
To GGUCCGUUGGCGUAAUGGUAACGCGUCUCCCUCCUAAGGAGACGACUGCGGGUUCGAGUCCCGUAAGGAGCG [U2G A43C C66A A70G] belongs -0.103.
Regarding AGUCCUUUGGCGUAAUGGUAACGCGUUUCCCUCCUAAGGAGAAGAUUGCGGGUUCGAGUCCCGUAAGGAGUG [G1A U2G G6U C27U C46U C66A A70G C71U], the “yeast fitness (ln)” value is -0.239.
As for AGUCCAUUGGCGUAAUGGUAACGCGUUUCCCUCCUAAGGAGAAGACUGCGGGUUCGAGUCCCGUAUGGGGUG [G1A U2G G6A C27U C66U A69G A70G C71U], the “yeast fitness (ln)” value was -0.402.
To AGUCCUUUGGCGUAAUGGUAACGCGUUUCCCUCCUAAGGAGAAGAUUGCGGGUUCGAGUCCCGUAAGGAACG [G1A U2G G6U C27U C46U C66A] belongs -0.2; to ACUCCUUUGGCGUAAUGGUAACGCGUUUCCCUCCUAAGGAGAAGAUUGCGGGUUCGAGUCCCGUACGGGUCG [G1A U2C G6U C27U C46U A69G A70U], -0.219; to GUUCCUUUGGCGUAAUGGUAACGCGUCUCCCUCCUAAGGAGAAGAUUGCGGGUUCGAGUCCCGUACGGGUCG [G6U C46U A69G A70U], -0.204.
Turning to GUUCCGUUGGCGUAAUGGUAACGCGUUUCCCUCCUAAGGAGAAGACUGCGGGUUCGAGUCCCGUAUGGGUUG [C27U C66U A69G A70U C71U], the “yeast fitness (ln)” value was -0.369.
Take GCUCCGUUGGCGUAAUGGUAACGCGUCUCCCUCCUAAGGAGAAGACUGCGGGUUCGAGUCCCGUACGGGAUG [U2C A69G C71U]: the “yeast fitness (ln)” value is -0.158.
Turning to GUUCCGUUGGCGUAAUGGUAACGCGUCUCCCUCCUAAGGAGAAGAUUGCGGGUUCGAGUCCCGUAUGGGAUG [C46U C66U A69G C71U], the “yeast fitness (ln)” value is -0.396.
Next, AGUCCGUUGGCGUAAUGGUAACGCGUUUCCCUCCUAAGGAGACGACUGCGGGUUCGAGUCCCGUAAGGAGCG [G1A U2G C27U A43C C66A A70G]: -0.255.
To GGUCCAUUGGCGUAAUGGUAACGCGUCUCCCUCCUAAGGAGAAGAUUGCGGGUUCGAGUCCCGUACGGAGCG [U2G G6A C46U A70G] belongs -0.0796; to AUUCCAUUGGCGUAAUGGUAACGCGUUUCCCUCCUAAGGAGACGAUUGCGGGUUCGAGUCCCGUAUGGAUCG [G1A G6A C27U A43C C46U C66U A70U], -0.318.
Next, GCUCCUUUGGCGUAAUGGUAACGCGUCUCCCUCCUAAGGAGACGAUUGCGGGUUCGAGUCCCGUAAGGAAUG [U2C G6U A43C C46U C66A C71U]: -0.077.
Regarding GGUCCGUUGGCGUAAUGGUAACGCGUCUCCCUCCUAAGGAGAAGACUGCGGGUUCGAGUCCCGUAAGGGUCG [U2G C66A A69G A70U], the “yeast fitness (ln)” value was -0.131.
To ACUCCGUUGGCGUAAUGGUAACGCGUCUCCCUCCUAAGGAGAAGACUGCGGGUUCGAGUCCCGUAUGGAUCG [G1A U2C C66U A70U] belongs -0.0937; to AGUCCAUUGGCGUAAUGGUAACGCGUUUCCCUCCUAAGGAGAAGAUUGCGGGUUCGAGUCCCGUACGGAUCG [G1A U2G G6A C27U C46U A70U], -0.189; to AUUCCGUUGGCGUAAUGGUAACGCGUCUCCCUCCUAAGGAGAAGACUGCGGGUUCGAGUCCCGUACGGGACG [G1A A69G], -0.141.
Next, AUUCCAUUGGCGUAAUGGUAACGCGUUUCCCUCCUAAGGAGAAGACUGCGGGUUCGAGUCCCGUAUGGGAUG [G1A G6A C27U C66U A69G C71U]: -0.321; ACUCCUUUGGCGUAAUGGUAACGCGUCUCCCUCCUAAGGAGAAGAUUGCGGGUUCGAGUCCCGUAUGGGUCG [G1A U2C G6U C46U C66U A69G A70U]: -0.156.
Next, GUUCCGUUGGCGUAAUGGUAACGCGUUUCCCUCCUAAGGAGAAGAUUGCGGGUUCGAGUCCCGUACGGGGUG [C27U C46U A69G A70G C71U]: -0.298.
As for AUUCCUUUGGCGUAAUGGUAACGCGUCUCCCUCCUAAGGAGAAGAUUGCGGGUUCGAGUCCCGUAAGGAGUG [G1A G6U C46U C66A A70G C71U], the “yeast fitness (ln)” value is -0.0299.
To GUUCCAUUGGCGUAAUGGUAACGCGUUUCCCUCCUAAGGAGAAGAUUGCGGGUUCGAGUCCCGUACGGAUUG [G6A C27U C46U A70U C71U] belongs -0.218; to ACUCCGUUGGCGUAAUGGUAACGCGUCUCCCUCCUAAGGAGACGACUGCGGGUUCGAGUCCCGUACGGAUCG [G1A U2C A43C A70U], -0.108; to GUUCCGUUGGCGUAAUGGUAACGCGUUUCCCUCCUAAGGAGACGAUUGCGGGUUCGAGUCCCGUACGGGGUG [C27U A43C C46U A69G A70G C71U], -0.0917.
Next, GGUCCGUUGGCGUAAUGGUAACGCGUCUCCCUCCUAAGGAGACGAUUGCGGGUUCGAGUCCCGUACGGAUCG [U2G A43C C46U A70U]: 0.00593.
AGUCCUUUGGCGUAAUGGUAACGCGUUUCCCUCCUAAGGAGACGAUUGCGGGUUCGAGUCCCGUAUGGAAUG [G1A U2G G6U C27U A43C C46U C66U C71U]: the “yeast fitness (ln)” value was -0.526.
Next, ACUCCUUUGGCGUAAUGGUAACGCGUCUCCCUCCUAAGGAGACGAUUGCGGGUUCGAGUCCCGUACGGAAUG [G1A U2C G6U A43C C46U C71U]: -0.143.

These data come from the RNAGym collection of RNA variant scans (doi:10.1038/s41586-018-0170-7).
